Assay results reported in ChEMBL document CHEMBL3272265, “Interferon inducing activities of derivatives of 1,3-dimethyl-4-(3-dimethylaminopropylamino)-1H-pyrazolo(3,4-b)quinoline and related compounds” (J Med Chem, 1976).
Activity calls are given as the source filed them. The calls are words filed in the database; no cut-off is given here.

How the values were obtained:
Mus musculus [1] = test: Induction of interferon level in CD-1 mouse serum at 400 mg/kg, po after 18 to 20 hrs by vesicular stomatitis virus plaque reduction assay; format: functional, organism-based; set-up: dose 400 mg/kg
Method in brief: (§1)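 Dosing was oral or ip in 15-g female CD-1 mice, at least three per dose level, with compound in sterile distilled water as a solution or suspension. Pooled sera were collected 18–20 hr after dosing. Interferon units/ml were quantified by a plaque reduction assay on mouse L cells with vesicular stomatitis virus challenge, run against an NIAID reference mouse interferon standard.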

Mus musculus [2] = test: Induction of interferon level >= 32 units/mL in po dosed CD-1 mouse serum after 18 to 20 hrs by vesicular stomatitis virus plaque reduction assay; format: functional; details: CD-1, Serum, read-out: MED
Method in brief: (§2)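 Female CD-1 mice (15 g; at least three per dose) received compound dissolved or suspended in sterile distilled water, orally or ip. They were bled 18–20 hr later and sera pooled. Interferon was titrated by plaque reduction in mouse L cells challenged with vesicular stomatitis virus, with an NIAID reference mouse interferon standard. MED was the lowest dose giving ≥32 units/ml. Top doses were 400 mg/kg po and 300 mg/kg ip.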

Mus musculus [3] = test: Induction of interferon level >= 32 units/mL in ip dosed CD-1 mouse serum after 18 to 20 hrs by vesicular stomatitis virus plaque reduction assay; format: functional; details: CD-1, Serum, read-out: MED; method in brief: as §2
Mus musculus [4] = test: Induction of interferon level in CD-1 mouse serum at 300 mg/kg, ip after 18 to 20 hrs by vesicular stomatitis virus plaque reduction assay; format: functional, organism-based; set-up: dose 300 mg/kg; method in brief: as §1
Mus musculus [5] = test: Toxicity in CD-1 mouse at 300 mg/kg, ip; format: organism-based; set-up: dose 300 mg/kg, route intraperitoneal; details: in vivo

CC(=O)Nc1ccc2c(NCCCN(C)C)c3c(C)nn(C)c3nc2c1
Activity (Mus musculus [1]): inactive

Cc1cccc2c(NCCCN(C)C)c3ccccc3nc12
Activity (Mus musculus [1]): inactive

Cc1nn(C)c2nc3cc(C(N)=O)ccc3c(NCCCN(C)C)c12
Activity (Mus musculus [1]): inactive

CCN(CC)CC(O)CNc1c2ccccc2nc2c1c(C)nn2C.Cl (centres undefined)
minimal effective dose (Mus musculus [2]): 400 mg/kg

Cc1nn(C)c2nc3cccc(NCCCN(C)C)c3cc12
Activity (Mus musculus [1]): inactive

Cc1nn(C)c2nc3ccccc3c(NCCCN)c12.Cl
minimal effective dose (Mus musculus [3]): ≥ 300 mg/kg

COC(=O)c1ccc2c(NCCCN(C)C)c3c(C)nn(C)c3nc2c1
Activity (Mus musculus [4]): inactive

Cc1nn(C)c2nccc(NCCCN(C)C)c12
Activity (Mus musculus [1]): inactive

Cc1nn(C)c2nc3cc(O)ccc3c(NCCCN(C)C)c12
Activity (Mus musculus [4]): inactive

Cc1nn(C)c2nc3ccccc3c(NCCCCCCN(C)C)c12.Cl
minimal effective dose (Mus musculus [2]): 200 mg/kg

Cc1nn(C)c2nc3ccccc3c(N3CCCCC3CCN(C)C)c12 (centres undefined)
Activity (Mus musculus [4]): inactive

CC(=O)Nc1ccc2nc3c(c(C)nn3C)c(NCCCN(C)C)c2c1
Activity (Mus musculus [4]): inactive

Cc1nn(C)c2nc3ccccc3c(NCCCCNc3c4ccccc4nc4c3c(C)nn4C)c12
minimal effective dose (Mus musculus [3]): ≥ 300 mg/kg

Cc1nn(C)c2nc3ccccc3c(NCCCN(CCO)CCO)c12
Activity (Mus musculus [4]): inactive

CNCc1c2ccccc2nc2c1c(C)nn2C
Activity (Mus musculus [4]): inactive

Cc1nn(C)c2nc3ccccc3c(Cl)c12
Activity (Mus musculus [1]): inactive

Cc1nn(C)c2nc3cc(C(=O)O)ccc3c(NCCCN(C)C)c12
Activity (Mus musculus [4]): inactive

Cc1nn(C)c2nc3ncccc3c(NCCCN(C)C)c12.Cl
minimal effective dose (Mus musculus [3]): ≥ 300 mg/kg

CSCCCNc1c2ccccc2nc2c1c(C)nn2C
Activity (Mus musculus [1]): inactive

Cc1nn(C)c2nc3ccccc3c(NCCCC(=O)O)c12
Activity (Mus musculus [4]): inactive

Cc1nn(C)c2nc3c(cnn3C)c(NCCCN(C)C)c12
Activity (Mus musculus [1]): inactive

COc1ccc(-n2nc(C)c3c(NCCCN(C)C)c4ccccc4nc32)cc1
Activity (Mus musculus [4]): inactive

Cc1nn(C)c2nc3ccccc3c(CNCCCN(C)C)c12.Cl
minimal effective dose (Mus musculus [3]): ≥ 300 mg/kg

Cc1nn(C)c2nc3ccccc3c(NCCN(C)C)c12.Cl
minimal effective dose (Mus musculus [2]): 400 mg/kg

Cc1nn(C)c2nc3ccccc3c(NCCC[S+](C)[O-])c12 (centres undefined)
Activity (Mus musculus [1]): inactive

Cc1nn(CCO)c2nc3ccccc3c(NCCCN(C)C)c12
Activity (Mus musculus [4]): inactive

Cc1ccc2nc3c(c(C)nn3C)c(NCCCN(C)C)c2c1.Cl
minimal effective dose (Mus musculus [3]): 50 mg/kg | minimal effective dose (Mus musculus [2]): 50 mg/kg

Cc1nn(C)c2nc3ccccc3c(SCc3ccccc3)c12
Activity (Mus musculus [1]): inactive

Cc1nn(C)c2nc3c(Cl)cccc3c(NCCCN(C)C)c12
Activity (Mus musculus [4]): inactive

Cc1cc2nc3c(c(C)nn3C)c(NCCCN(C)C)c2cc1C.Cl
minimal effective dose (Mus musculus [3]): 25 mg/kg | minimal effective dose (Mus musculus [2]): 50 mg/kg

COc1cc(OC)c2c(NCCCN(C)C)c3c(C)nn(C)c3nc2c1.Cl
minimal effective dose (Mus musculus [3]): 25 mg/kg | minimal effective dose (Mus musculus [2]): 25 mg/kg

Cc1nn(C)c2nc3cccc([N+](=O)[O-])c3c(NCCCN(C)C)c12
Activity (Mus musculus [1]): inactive

Cc1nn(C)c2nc3ccccc3c(NCCCCN(C)C)c12.Cl
minimal effective dose (Mus musculus [2]): 200 mg/kg

Cc1nn(C)c2nc3cccc(N)c3c(NCCCN(C)C)c12
Activity (Mus musculus [4]): inactive

Cc1nn(C)c2nc3ccccc3c(NC34CC5CC(CC(C5)C3)C4)c12
Activity (Mus musculus [4]): inactive

Cc1nn(C)c2nc3ccccc3c(NCCCNC(C)(C)C)c12.Cl
minimal effective dose (Mus musculus [3]): ≥ 300 mg/kg

Cc1nn(C)c2nc3ccc(N)cc3c(NCCCN(C)C)c12
Activity (Mus musculus [4]): inactive

Cc1nn(C)c2nc3ccccc3c(CCNCCCNCCCN(C)C)c12
Activity (Mus musculus [4]): inactive

CN(C)CCCNc1c2ccccc2nc2c1ccn2C
minimal effective dose (Mus musculus [2]): 200 mg/kg

Cc1nn(-c2ccc(C(=O)O)cc2)c2nc3ccccc3c(NCCCN(C)C)c12
Activity (Mus musculus [4]): inactive

Cc1nn(C)c2nc3ccccc3c(NCCCN3CCN(C)CC3)c12.Cl
minimal effective dose (Mus musculus [3]): 300 mg/kg

Cc1nn(C)c2nc3ccccc3c(NN3CCN(C)CC3)c12.Cl
minimal effective dose (Mus musculus [3]): 300 mg/kg

CCN1CCCC(Nc2c3ccccc3nc3c2c(C)nn3C)C1.Cl (centres undefined)
minimal effective dose (Mus musculus [3]): ≥ 300 mg/kg

CN(C)CCCNc1ccnc2ccccc12
Activity (Mus musculus [4]): inactive

Cc1cc(NCCCNc2c3ccccc3nc3c2c(C)nn3C)n(C)n1
Activity (Mus musculus [4]): inactive

CCN(CC)CCCNc1c2ccccc2nc2c1c(C)nn2C.Cl
minimal effective dose (Mus musculus [3]): 300 mg/kg | minimal effective dose (Mus musculus [2]): 400 mg/kg

Cc1nn(CC(=O)O)c2nc3ccccc3c(NCCCN(C)C)c12
Activity (Mus musculus [4]): inactive

CCNc1ccc2nc3c(c(C)nn3C)c(NCCCN(C)C)c2c1.Cl
minimal effective dose (Mus musculus [3]): 25 mg/kg | minimal effective dose (Mus musculus [2]): 50 mg/kg

COc1ccc2c(NCCCN(C)C)c3c(C)nn(C)c3nc2c1.Cl
minimal effective dose (Mus musculus [3]): 50 mg/kg | minimal effective dose (Mus musculus [2]): 50 mg/kg

Cc1nn(-c2ccccc2)c2nc3ccccc3c(NCCCN(C)C)c12
Activity (Mus musculus [4]): inactive

Cc1nn(C)c2ncc(C(=O)O)c(NCCCN(C)C)c12
Activity (Mus musculus [1]): inactive

Cc1nn(C)c2nc3ccccc3c(N)c12
Activity (Mus musculus [1]): inactive

Cc1nn(C)c2nc3ccccc3c(NCCCNC=O)c12
Activity (Mus musculus [4]): inactive

Cc1nn(C)c2nc3cc(CO)ccc3c(NCCCN(C)C)c12.Cl
minimal effective dose (Mus musculus [3]): 100 mg/kg | minimal effective dose (Mus musculus [2]): 200 mg/kg

COc1cccc2c(NCCCN(C)C)c3c(C)nn(C)c3nc12.Cl
minimal effective dose (Mus musculus [3]): 50 mg/kg | minimal effective dose (Mus musculus [2]): 100 mg/kg

CNCCCNc1c2ccccc2nc2c1c(C)nn2C.Cl
minimal effective dose (Mus musculus [3]): 150 mg/kg | minimal effective dose (Mus musculus [2]): 200 mg/kg

Cc1nn(C)c2nc3ccccc3c(NCCCN3CCNCC3)c12.Cl
minimal effective dose (Mus musculus [3]): 100 mg/kg

CCN(CC)CCCC(C)Nc1c2ccccc2nc2c1c(C)nn2C (centres undefined)
Activity (Mus musculus [1]): inactive

Cc1nn(CC(=O)NCCCN(C)C)c2nc3ccccc3c(NCCCN(C)C)c12
Activity (Mus musculus [4]): inactive

CN(C)CCCNc1c2ccccc2nc2c1cnn2C.Cl
minimal effective dose (Mus musculus [2]): 200 mg/kg

Cc1nn(C)c2nc3cc(C(=O)NCCCN(C)C)ccc3c(NCCCN(C)C)c12
Activity (Mus musculus [4]): inactive

Cc1nn(C)c2nc3ccccc3c(CCNCCCN(C)C)c12
Activity (Mus musculus [1]): inactive

Cc1nn(C)c2nc3ccc(O)cc3c(NCCCN(C)C)c12
Activity (Mus musculus [4]): inactive

Cc1nn(C)c2nc3ccc(S(=O)(=O)NCCCN(C)C)cc3c(NCCCN(C)C)c12
Activity (Mus musculus [4]): inactive

Cc1nsc2nc3ccccc3c(NCCCN(C)C)c12
Activity (Mus musculus [1]): inactive

Cc1nn(C)c2nc3ccc(S(=O)(=O)O)cc3c(NCCCN(C)C)c12
Activity (Mus musculus [4]): inactive

Cc1nn(C)c2nc3ccccc3c(NCCCCCN(C)C)c12.Cl
minimal effective dose (Mus musculus [3]): 150 mg/kg | minimal effective dose (Mus musculus [2]): 200 mg/kg

Cc1nn(C)c2nc3cc4ccccc4cc3c(NCCCN(C)C)c12.Cl
minimal effective dose (Mus musculus [3]): 100 mg/kg

CN(C)CCCNc1ccncc1
Activity (Mus musculus [4]): inactive

Cc1nn(C)c2nc3ccc(F)cc3c(NCCCN(C)C)c12.Cl
minimal effective dose (Mus musculus [2]): ≥ 400 mg/kg

Cc1nn(C)c2nc3ccccc3cc12
Activity (Mus musculus [1]): inactive

Cc1nn(C)c2nc3ccccc3c(NCCCNC(C)C)c12.Cl
minimal effective dose (Mus musculus [3]): ≥ 300 mg/kg

Cc1nn(C)c2nc3c(cc12)CCCC3
Activity (Mus musculus [1]): inactive

Cc1cc(Nc2ccccc2CNCCCN(C)C)n(C)n1
Activity (Mus musculus [4]): inactive

Cc1nn(C)c2nc3ccccc3c(NCCCN3CCCC3)c12.Cl
minimal effective dose (Mus musculus [2]): 200 mg/kg

Cc1nn(C)c2nc3ccc(S(N)(=O)=O)cc3c(NCCCN(C)C)c12
Activity (Mus musculus [4]): inactive

Cc1nn(C)c2nc3c(c(C)nn3C)c(NCCCN(C)C)c12
Activity (Mus musculus [1]): inactive

Cc1nn(C)c2nc3ccccc3c(NCCCO)c12
Activity (Mus musculus [1]): inactive

Cc1nn(C)c2nc3c(ccc4ncccc43)c(NCCCN(C)C)c12.Cl
minimal effective dose (Mus musculus [3]): 100 mg/kg | minimal effective dose (Mus musculus [2]): 100 mg/kg

Cc1cc(C)c2nc3c(c(C)nn3C)c(NCCCN(C)C)c2c1.Cl
minimal effective dose (Mus musculus [2]): 400 mg/kg

Cc1nn(C)c2nc3cc(F)ccc3c(NCCCN(C)C)c12.Cl
minimal effective dose (Mus musculus [2]): ≥ 100 mg/kg

Cc1nn(C)c2nc3cc([N+](=O)[O-])ccc3c(NCCCN(C)C)c12
Activity (Mus musculus [4]): inactive

Cc1n[nH]c2nc3ccccc3c(NCCCN(C)C)c12
Activity (Mus musculus [4]): inactive

Cc1nn(C)c2nc3ncncc3c(NCCCN(C)C)c12
Activity (Mus musculus [4]): inactive

Cc1nn(C)c2nc3ccccc3c(NCCCNC3CCCCC3)c12.Cl
Activity (Mus musculus [5]): Toxic

COc1cccc2nc3c(c(C)nn3C)c(NCCCN(C)C)c12.Cl
minimal effective dose (Mus musculus [3]): 100 mg/kg | minimal effective dose (Mus musculus [2]): 100 mg/kg

Cc1nn(C)c2nc3ccccc3c(NCc3ccccc3N(C)C)c12
Activity (Mus musculus [4]): inactive

Cc1nn(C)c2nc3cc(N)ccc3c(NCCCN(C)C)c12
Activity (Mus musculus [1]): inactive

Cc1nn(C)c2nc3ccccc3c(S)c12
Activity (Mus musculus [4]): inactive

COc1cc2nc3c(c(C)nn3C)c(NCCCN(C)C)c2cc1OC.Cl
minimal effective dose (Mus musculus [3]): 50 mg/kg | minimal effective dose (Mus musculus [2]): 50 mg/kg

COC(=O)CCCNc1c2ccccc2nc2c1c(C)nn2C
Activity (Mus musculus [4]): inactive

Cc1nn(C)c2nc3ccccc3c(NCCCN(C)CCCN(C)C)c12.Cl
minimal effective dose (Mus musculus [3]): > 300 mg/kg

CNc1c2ccccc2nc2c1c(C)nn2C
Activity (Mus musculus [1]): inactive

Cc1nn(C)c2c1Cc1ccccc1N2
Activity (Mus musculus [1]): inactive

Cc1nn(C)c2nc3ccccc3c(NCCCCl)c12
Activity (Mus musculus [1]): inactive

Cc1nn(C)c2nc3cc(Cl)ccc3c(NCCCN(C)C)c12.Cl
minimal effective dose (Mus musculus [3]): ≥ 100 mg/kg | minimal effective dose (Mus musculus [2]): ≥ 100 mg/kg

Cc1ccc2c(NCCCN(C)C)c3c(C)nn(C)c3nc2c1C.Cl
minimal effective dose (Mus musculus [3]): 200 mg/kg | minimal effective dose (Mus musculus [2]): 200 mg/kg

Cc1cc(Nc2ccccc2C(=O)NCCCN(C)C)n(C)n1
Activity (Mus musculus [4]): inactive

Cc1cc(Nc2c3ccccc3nc3c2c(C)nn3C)n(C)n1
Activity (Mus musculus [4]): inactive
